According to ChEMBL document CHEMBL1140313, “Potent inhibitors of subgenomic hepatitis C virus RNA replication through optimization of indole-N-acetamide allosteric inhibitors of the viral NS5B polymerase” (J Med Chem, 2005):

Columns and labels:
[1] = Plasma half life following 3 mg/kg iv administration in rat; format: ADME, organism-based; set-up: dose 3 mg/kg, route intravenous
In short: (§1)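 Sprague-Dawley rats and male beagle dogs, dosed as trifluoroacetate salts (mg/kg; n = 3, some n = 2). Rat vehicle: iv 20% DMSO/[…] with po PEG-400, or iv 20% DMSO/80% saline with po 50% PEG-400/50% H2O. Dog vehicle: iv 20% DMSO/40% PEG-400/40% H2O, po PEG-400. Plasma levels measured by HPLC–MS/MS; noncompartmental analysis; terminal half-life from iv.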

Huh-7 [2] = assay: Effective concentration required to inhibit replication of subgenomic HCV RNA in HUH-7 cells in the presence of 10% fetal calf serum; format: functional, cell-based; conditions: Homo sapiens
In short: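 Subgenomic HCV replicon in HUH-7 cells, run in medium with 10% fetal calf serum (a modification of Bartenschlager's method). EC50 was determined only for compounds giving >50% inhibition in an initial screen at a fixed 5 μM. Values are the arithmetic mean ± half-range or standard error of at least two independent determinations, or from a single experiment where noted.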

[3] = Oral bioavailability in dog at a dose of 2 mg/kg; format: ADME, organism-based, Canis lupus familiaris; conditions: in vivo; in short: as §1
[4] = biological target: RNA-directed RNA polymerase (Hepacivirus hominis, UniProt O39930); assay: Inhibitory activity against hepatitis C virus NS5B polymerase enzyme; Range=6-9 nM
In short: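 Purified ΔC55 NS5B polymerase assayed with heterogenic template RNA. IC50 values come from a single experiment or are arithmetic means of multiple experiments, as footnoted; some were measured in duplicate.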

Huh-7 [5] = assay: Effective concentration required to inhibit replication of subgenomic HCV RNA in HUH-7 cells in the presence of 50% normal human serum; format: functional, cell-based
In short: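 Subgenomic HCV replicon in HUH-7 cells run under high-serum conditions with 50% normal human serum in place of 10% fetal calf serum. EC50 values are the arithmetic mean ± half-range or standard error of at least two independent determinations.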

[6] = Plasma clearance after intravenous administration of 1 mg/kg in dog; format: ADME, organism-based, Canis lupus familiaris; set-up: dose 1 mg/kg, route intravenous; conditions: read-out: Clp; in short: as §1
[7] = Oral bioavailability in rat (dose 3 mg/kg); format: ADME, organism-based; conditions: in vivo; in short: as §1
[8] = Plasma clearance in rat; format: ADME, organism-based; conditions: read-out: Clp; in short: as §1
[9] = Plasma half life following 1 mg/kg iv administration in dog; format: ADME, organism-based, Canis lupus familiaris; set-up: dose 1 mg/kg, route intravenous; in short: as §1
[10] = Plasma clearance in dod; format: ADME, organism-based, Canis lupus familiaris; conditions: dog, read-out: Clp; in short: as §1

RNA-directed RNA polymerase, sequence (O39930 whole entry): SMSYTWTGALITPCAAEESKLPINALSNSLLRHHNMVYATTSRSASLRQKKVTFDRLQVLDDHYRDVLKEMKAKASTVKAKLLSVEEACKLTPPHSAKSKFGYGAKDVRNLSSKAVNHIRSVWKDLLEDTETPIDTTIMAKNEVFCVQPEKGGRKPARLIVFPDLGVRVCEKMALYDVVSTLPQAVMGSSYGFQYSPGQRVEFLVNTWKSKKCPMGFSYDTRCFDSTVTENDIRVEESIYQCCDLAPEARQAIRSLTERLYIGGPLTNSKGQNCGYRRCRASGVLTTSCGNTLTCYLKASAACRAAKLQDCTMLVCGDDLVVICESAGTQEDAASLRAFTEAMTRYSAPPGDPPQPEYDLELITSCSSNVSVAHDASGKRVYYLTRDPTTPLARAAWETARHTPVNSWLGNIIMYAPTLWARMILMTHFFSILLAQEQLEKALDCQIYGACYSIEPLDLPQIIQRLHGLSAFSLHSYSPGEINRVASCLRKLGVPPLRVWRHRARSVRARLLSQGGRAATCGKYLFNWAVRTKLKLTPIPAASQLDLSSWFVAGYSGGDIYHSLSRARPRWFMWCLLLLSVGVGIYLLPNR

**Q.** With `CCN(CC)C1CCN(C(=O)Cn2c(-c3ccc(Cl)cc3)c(C3CCCCC3)c3ccc(C(=O)O)cc32)CC1` as the compound, how does the half-life [1] read?
**A.** The half-life was 3.1 h.

**Q.** What about the EC50 (Huh-7 [2]) of the same compound?
**A.** Its EC50 is 127 nM.

**Q.** And the bioavailability [3]?
**A.** Its bioavailability is 51%.

**Q.** What about the IC50 [4] of the same compound?
**A.** Its IC50 is 9 nM.

**Q.** What about the EC50 (Huh-7 [5]) of the same compound?
**A.** The EC50 was 454 nM.

**Q.** And the clearance [6]?
**A.** Its clearance is 9 mL/min/kg.

**Q.** What about the bioavailability [7] of the same compound?
**A.** The bioavailability was 10%.

**Q.** What about the clearance [8] of the same compound?
**A.** The clearance was 44 mL/min/kg.

**Q.** And the half-life [9]?
**A.** The half-life was 5 h.

**Q.** And the clearance [10]?
**A.** Its clearance is 9 mL/min/kg.
